Screens (PubChem)
Shown are actives, neighbours in structure and some others; about 2.7% of the full set was active somewhere.
GSTO1 counter = GSTO1 inhibition, counter-screen for RBBP9 inhibitors; P78417; recombinant GSTO1, activity-based probe fluorescence polarization; inhibition, % at 5.96 µM; 1.1% of 300,000 active;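 active = inhibition above the campaign mean inhibition plus 3 SD, cut at about 35% in these data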
Target sequence (P78417 whole entry, looked up): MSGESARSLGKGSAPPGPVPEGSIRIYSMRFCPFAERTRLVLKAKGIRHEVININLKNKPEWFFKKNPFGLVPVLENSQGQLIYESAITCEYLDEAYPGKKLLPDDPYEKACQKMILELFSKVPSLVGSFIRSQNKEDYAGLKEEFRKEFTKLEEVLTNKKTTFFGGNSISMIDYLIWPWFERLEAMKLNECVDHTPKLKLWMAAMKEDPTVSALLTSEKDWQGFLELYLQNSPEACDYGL
RBBP9 inhibitor = blocks human serine hydrolase RBBP9; inhibition, % at 7.94 µM; AID 1515; O75884; recombinant RBBP9, FP-Rh probe fluorescence polarization; 0.2% of 220,000 active;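 active = inhibition above the campaign mean of all tested compounds plus 3 SD, cut at about 14% in these data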
Target sequence (O75884 whole entry, looked up): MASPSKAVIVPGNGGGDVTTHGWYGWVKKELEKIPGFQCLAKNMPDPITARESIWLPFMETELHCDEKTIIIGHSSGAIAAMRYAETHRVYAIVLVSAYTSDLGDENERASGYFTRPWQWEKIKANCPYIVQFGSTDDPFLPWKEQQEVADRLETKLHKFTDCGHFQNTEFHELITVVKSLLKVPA
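Assay system: recombinant human RBBP9; Reagent: Serine-hydrolase probe FP-Rh, 375 nM pre-mixing; Doses: 7.94 µM single dose, 0.794% DMSO; Incubation: 30 min then 45 min, 25 °C; Detection: fluorescence polarization (mP), excitation 525 nm, emission 598 nm; Evaluation: percent inhibition from mP, scaled between DMSO and no-protein wells.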
SIAE inh = human SIAE inhibition, primary screen; AID 1053197; SIAE FP-Rh probe binding, fluorescence polarization; Q9HAT2; 0.69% of 370,000 active; inhibition, % at 9.66 µM;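 active = inhibition above a cutoff: mean of compounds within the control limits plus 3 SD of those, cut at about 17% in these data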
PRMT1 inh = inhibitors of human PRMT1; Q99873; recombinant PRMT1, activity-based probe fluorescence polarization; inhibition, % at 2.79 µM; 1.3% of 370,000 active;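 active = inhibition above about 21% made by adding two undisclosed values, limit read from the data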
PAD4 FP inh = PAD4 (human) enzyme inhibition. recombinant PAD4, RCA probe fluorescence polarization. 0.41% of 330,000 active. Q9UM07. inhibition, % at 6.36 µM;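 active = percent inhibition above a cutoff equal to the mean of all tested compounds plus 3 SD, cut at about 15% in these data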
Of the large screens only hits and unclear results are named; the others gave an inactive call.

O=C(C=Cc1ccco1)c1ccc([N+](=O)[O-])cc1	PRMT1 inh 23 (no result: GSTO1 counter, RBBP9 inhibitor, PAD4 FP inh)
Cc1ccc(NC(=O)CSc2nc3ncc(Br)cc3[nH]2)cc1C	GSTO1 counter 36 (no result: RBBP9 inhibitor)
CCC(/C=C1\Sc2ccc(OC)cc2N1CC)=C\c1sc2ccc(OC)cc2[n+]1CCCS(=O)(=O)[O-]	PRMT1 inh 61
COc1cc(N2C(=O)C=CC2=O)c(OC)cc1Cl	PRMT1 inh 89.5
O=C(Cc1ccccc1)Nc1nc2ccccc2s1	none
O=C(Oc1ccc(OC(=O)c2ccncc2)cc1)c1ccncc1	GSTO1 counter 35.0 (no result: RBBP9 inhibitor)
O=C(O)c1cc(-c2cccnc2)nn1-c1ccccn1	none
O=C(COC(=O)c1cnc(Cl)c(Cl)c1)NCc1ccc2c(c1)OCO2	none
C=C1C(=O)[C@]23C[C@H]1CCC2[C@@]1(C)C(C[C@@H]3O)[C@](C)(C(=O)OC)CC[C@@H]1OC(C)=O (some centres undefined)	PRMT1 inh 24.2 (no result: GSTO1 counter, RBBP9 inhibitor, PAD4 FP inh)
C=CCc1cccc2cc(C(=O)Nc3cccc(C(=O)O)c3)c(=O)oc12	none
COC(=O)c1oc2ccc(Br)cc2c1NC(=O)c1ccccc1	none
Cc1cc2c(c(=O)o1)C(c1cccs1)C(C#N)=C(N)O2 (centres undefined)	none
CN(C)c1ccc(/C=N/N=C2/NC(=O)/C(=C/c3ccc([N+](=O)[O-])cc3)S2)cc1	GSTO1 counter 49.3
CCCCc1nc2ccccc2n1Cc1nnc2n1-c1ccccc1SC2	none
CCCC(C)NC(=O)COc1ccc(Sc2ccc(OCC(=O)NC(C)CCC)cc2)cc1 (centres undefined)	none
CC(C)(C)c1ccc(C(=O)NCc2nnc(SCC(=O)NC3CCCCC3)o2)cc1	PRMT1 inh 21 (no result: RBBP9 inhibitor)
COC1=C(Nc2ccccc2)C(=O)c2ccccc2C1=O	GSTO1 counter 48.6
CC(=O)Nc1ccc(SCC(=O)Nc2oc(C)c3c(C)n[nH]c(=O)c23)cc1	PRMT1 inh 27 (no result: RBBP9 inhibitor)
CC(C)Cn1c(N)c(C(=O)NCC2CCCO2)c2nc3ccccc3nc21 (centres undefined)	none
C[C@@H]1O[C@@H](O[C@@H]2[C@@H](O)[C@H](OCCc3ccc(O)c(O)c3)O[C@H](CO)[C@H]2OC(=O)/C=C/c2ccc(O)c(O)c2)[C@H](O)[C@H](O)[C@H]1O	PRMT1 inh 24.6 (no result: GSTO1 counter, RBBP9 inhibitor)
CCCCCCCCN1C(=O)[C@H](CC(=O)NCC2CCCCC2)C[C@@]2(C(=O)OCC)CCCC=C12	none (no result: GSTO1 counter, RBBP9 inhibitor, PAD4 FP inh)
O=[N+]([O-])c1ccc(CN2CCN(c3nc4ccccc4s3)CC2)cc1	none (no result: RBBP9 inhibitor)
COc1cccc(NC(=O)C(NCCC(C)C)c2ccccc2)c1 (centres undefined)	none
O=C(O)/C=C\C(=O)Nc1ccccc1C#Cc1ccc(Br)cc1	PRMT1 inh 22.0
COCC(=O)Nc1c(C(=O)Nc2ccc3c(c2)OCO3)oc2ccccc12	none (no result: RBBP9 inhibitor)
N#Cc1ccc(N2CCN(C(=O)c3cccs3)CC2)c(F)c1	none (no result: RBBP9 inhibitor)
Cc1ccc(C(=O)OCC(=O)Nc2ccccc2N2CCOCC2)cc1	SIAE inh 18.0
O=C(c1ccco1)c1coc2c1cc(O)c1ccccc12	GSTO1 counter 43.2
COc1cccc(-c2ccc(C#N)c(=O)[nH]2)c1	none
COc1ccc(C(=O)NCc2nnc(SCC(=O)Nc3nc4ccccc4s3)o2)cc1	PRMT1 inh 23
Cc1ccc(C(=O)Nc2ccc(F)cc2)o1	none
O=C(NC1CCCCCCC1)c1ccc(F)cc1	none (no result: RBBP9 inhibitor)
CC1=CC(C)(C)Nc2ccc(OC(=O)CN3C(=O)c4ccccc4C3=O)cc21	GSTO1 counter 55.8
Cc1ccc2c(c1)c1c(n2C)-c2[nH]ncc2CC1	SIAE inh 21
CCOc1ccccc1-n1c(=S)sc2c(=O)n(-c3ccc(C)cc3)c(=S)[nH]c21	PRMT1 inh 73.0
O=C1/C(=C/c2cccnc2)SC(=S)N1NS(=O)(=O)c1ccccc1	PRMT1 inh 23 (no result: RBBP9 inhibitor)
COc1ccc(C(CC(=O)c2ccc(C)cc2)Sc2ccccc2N)cc1 (centres undefined)	PRMT1 inh 24 (no result: GSTO1 counter, RBBP9 inhibitor, PAD4 FP inh)
CC(C)(C)NC(=O)C1N(c2cccnc2)C(=O)C2C(C(=O)Nc3ccccc3F)C3(C)C=CC21O3 (centres undefined)	PRMT1 inh 22
Cc1ccc(SCc2[nH]nc3c2C(C(C)C)C(C#N)=C(N)O3)cc1 (centres undefined)	none
CN(C)c1ccc(Cc2cc3c(O)ccc(O)c3cc(Cc3ccc(N(C)C)cc3)c2=O)cc1	SIAE inh 56, PRMT1 inh 79 (no result: GSTO1 counter, RBBP9 inhibitor, PAD4 FP inh)
